Legend:
Type in all cases: functional, cell-based
[1] = system: SK-MEL-2; test: Concentration required for inhibiting proliferation of human melanoma tumor cell line SK-MEL-2 after 72 hr of incubation was determined; conditions: SK-MEL-2, 72 h
How it was run: (§1)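 SRB assay. Cells were passaged with trypsin-EDTA, seeded at 1–2 · 10^4 cells/well and grown for 24 h. Compounds dissolved in culture medium were added in triplicate and incubated 48 h at 37 C, 5% CO2. Cells were fixed with 10% cold TCA, stained with 0.4% SRB in 1% acetic acid, and the dye was solubilized in 10 mM Tris base (pH 10.5). Absorbance was read at 520 nm. IC50 is the concentration giving 50% inhibition.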

[2] = system: SK-OV-3; test: Concentration required for inhibiting proliferation of human ovarian tumor cell line SK-OV-3 after 72 hr of incubation was determined; conditions: SK-OV-3, 72 h; how it was run: as §1
[3] = system: XF498; test: Concentration required for inhibiting proliferation of human brain tumor cell line XF 498 after 72 hr of incubation was determined; conditions: XF498, 72 h; how it was run: as §1
[4] = system: A549; test: Concentration required for inhibiting proliferation of human lung tumor cell line A549 after 72 hr of incubation was determined; conditions: A549, 72 h; how it was run: as §1
[5] = system: HCT-15; test: Concentration required for inhibiting proliferation of human colon tumor cell line HCT-15 after 72 hr of incubation was determined; conditions: HCT-15, 72 h; how it was run: as §1
[6] = system: XF498; test: Concentration required for inhibiting proliferation of human brain tumor cell line XF 498 by 50% after 72 hr of incubation was determined; conditions: XF498, 72 h; how it was run: as §1
[7] = system: SK-MEL-2; test: Concentration required for inhibiting proliferation of human melanoma tumor cell line SK-MEL-2 by 50% after 72 hr of incubation was determined; conditions: SK-MEL-2, 72 h; how it was run: as §1

| SMILES | IC50 [1] | IC50 [2] | IC50 [3] | IC50 [4] | IC50 [5] | IC50 [6] | IC50 [7] |
| --- | --- | --- | --- | --- | --- | --- | --- |
| CCC1(c2ccccc2)CC(=O)C(C(CC(=O)c2ccc(-c3ccc(Br)cc3)cc2)c2ccccc2)=C(O)O1 (stereo not given) | 8.51 µM | 5.74 µM | 6.59 µM | 8.13 µM | 6.71 µM |  |  |
| CCCC1(CCc2ccccc2)CC(=O)C(C2CC(c3ccc(-c4ccc(Br)cc4)cc3)Cc3ccccc32)=C(O)O1 (stereo not given) | > 10 µM | > 10 µM | > 10 µM | > 10 µM | > 10 µM |  |  |
| CCC1(c2ccccc2)CC(=O)C(C2CC(c3ccc(-c4ccc(Br)cc4)cc3)Cc3ccccc32)=C(O)O1 (stereo not given) | > 10 µM | > 10 µM | > 10 µM | > 10 µM | > 10 µM |  |  |
| CCC1(c2ccccc2)CC(=O)C(C2CC(c3ccc(OCc4ccc(C(F)(F)F)cc4)cc3)Cc3ccccc32)=C(O)O1 (stereo not given) | > 10 µM | > 10 µM | > 10 µM | > 10 µM | > 10 µM |  |  |
| CCCC1(c2ccccc2)CC(=O)C(C(CC(=O)c2ccc(-c3ccc(Br)cc3)cc2)c2ccccc2)=C(O)O1 (stereo not given) | > 10 µM | > 10 µM | > 10 µM | > 10 µM | > 10 µM |  |  |
| COc1ccc(C2Cc3ccccc3C(C3=C(O)OC(C)(c4ccccc4)CC3=O)C2)cc1 (stereo not given) | > 10 µM | > 10 µM | > 10 µM | > 10 µM | > 10 µM |  |  |
| CC1(c2ccccc2)CC(=O)C(C2CC(c3ccc(-c4ccc(Br)cc4)cc3)Cc3ccccc32)=C(O)O1 (stereo not given) | 2.05 µM | 1.8 µM | 1.36 µM | 1.83 µM | 1.31 µM |  |  |
| CC1(c2ccccc2)CC(=O)C(C(CC(=O)c2ccc(-c3ccc(Br)cc3)cc2)c2ccccc2)=C(O)O1 (stereo not given) | 8.54 µM | 5.69 µM | 6.73 µM | 9.18 µM | 8.59 µM |  |  |
| CCC1(c2ccccc2)CC(=O)C(C2CC(c3ccc(OC)cc3)Cc3ccccc32)=C(O)O1 (stereo not given) | > 10 µM | > 10 µM | > 10 µM | > 10 µM | > 10 µM |  |  |
| COc1cc([C@@H]2c3cc4c(cc3[C@@H](O[C@@H]3O[C@@H]5CO[C@@H](C)O[C@H]5[C@H](O)[C@H]3O)[C@H]3COC(=O)[C@H]23)OCO4)cc(OC)c1O [ETOPOSIDE] |  | 3.46 µM |  | 1.06 µM | 1.45 µM | 3.14 µM | 4.13 µM |

From ChEMBL document CHEMBL1138019, “Synthesis and antitumor activity of 4-hydroxycoumarin derivatives” (Bioorg Med Chem Lett, 2004)
